Test results published in ChEMBL document CHEMBL3621123, “Discovery and Optimization of a Series of Pyrimidine-Based Phosphodiesterase 10A (PDE10A) Inhibitors through Fragment Screening, Structure-Based Design, and Parallel Synthesis” (J Med Chem, 2015).
The source made the active and inactive calls. The calls are words filed in the database; no cut-off is given here.

Assays:
[1] = molecular target: cAMP and cAMP-inhibited cGMP 3',5'-cyclic phosphodiesterase 10A (Homo sapiens, UniProt Q9Y233); test: Inhibition of human PDE10A2 transfected in AD293 cells by IMAP FP assay; type: cell-based
cAMP and cAMP-inhibited cGMP 3',5'-cyclic phosphodiesterase 10A, sequence (Q9Y233 whole entry): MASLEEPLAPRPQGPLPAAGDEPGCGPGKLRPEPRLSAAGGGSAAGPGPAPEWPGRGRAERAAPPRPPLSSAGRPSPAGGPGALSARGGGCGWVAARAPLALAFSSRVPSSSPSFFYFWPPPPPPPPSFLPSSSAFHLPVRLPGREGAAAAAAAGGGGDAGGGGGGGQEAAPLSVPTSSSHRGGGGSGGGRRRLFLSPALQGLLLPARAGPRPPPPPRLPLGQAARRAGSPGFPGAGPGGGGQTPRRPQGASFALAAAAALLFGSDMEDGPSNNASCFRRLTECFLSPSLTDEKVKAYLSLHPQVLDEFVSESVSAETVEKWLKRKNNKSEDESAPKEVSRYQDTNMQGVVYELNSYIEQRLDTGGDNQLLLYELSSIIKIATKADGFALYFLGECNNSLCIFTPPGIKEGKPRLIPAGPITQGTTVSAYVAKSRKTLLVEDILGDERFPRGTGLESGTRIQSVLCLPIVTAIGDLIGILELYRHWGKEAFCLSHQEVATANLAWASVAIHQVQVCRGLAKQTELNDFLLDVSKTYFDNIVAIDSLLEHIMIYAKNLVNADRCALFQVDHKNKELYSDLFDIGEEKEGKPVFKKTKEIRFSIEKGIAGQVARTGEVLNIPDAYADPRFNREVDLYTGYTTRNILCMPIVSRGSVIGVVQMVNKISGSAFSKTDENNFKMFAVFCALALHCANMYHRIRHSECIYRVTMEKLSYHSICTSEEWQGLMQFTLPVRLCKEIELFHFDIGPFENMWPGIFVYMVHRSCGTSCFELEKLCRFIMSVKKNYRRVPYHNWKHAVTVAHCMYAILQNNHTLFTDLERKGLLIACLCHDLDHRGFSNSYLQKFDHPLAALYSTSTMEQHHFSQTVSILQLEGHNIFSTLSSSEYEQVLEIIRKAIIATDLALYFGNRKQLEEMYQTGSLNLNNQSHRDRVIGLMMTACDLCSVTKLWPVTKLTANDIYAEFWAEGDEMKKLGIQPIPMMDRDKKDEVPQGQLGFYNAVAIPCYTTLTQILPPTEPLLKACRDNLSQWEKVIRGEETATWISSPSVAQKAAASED
Procedure, shortened: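 Ki values are the mean of at least two determinations, each from a 10-point dose–response curve.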

[2] = organism: Homo sapiens; test: Selectivity ratio of Ki for human PDE9A2 to Ki for human PDE10A2
Procedure, shortened: (§1)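 The ratio is PDEx Ki divided by PDE10A Ki. Each Ki is the mean of at least two determinations, each from a 10-point dose–response curve.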

[3] = organism: Homo sapiens; test: Selectivity ratio of Ki for human PDE11A4 to Ki for human PDE10A2; procedure, shortened: as §1
[4] = Plasma concentration in Wistar Hannover rat at 1 mg/kg, ip measured after 3.5 hrs; type: ADME, organism-based
Procedure, shortened: (§2)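 Plasma was sampled 3.5 h after a single ip dose, during the MK-801 hyperlocomotion study. Each value is the mean of two or three measurements.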

[5] = Plasma concentration in Wistar Hannover rat at 3 mg/kg, ip measured after 3.5 hrs; type: ADME, organism-based; procedure, shortened: as §2
[6] = Plasma concentration in Wistar Hannover rat at 5 mg/kg, ip measured after 3.5 hrs; type: ADME, organism-based; procedure, shortened: as §2
[7] = tested on: Rattus norvegicus; test: Suppression of MK-801-induced hyperlocomotion in Wistar Hannover rat at 1 to 5 mg/kg, ip administered 120 mins followed by MK-801 induction measured after 90 mins; type: functional, organism-based
Procedure, shortened: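 Rats received ip doses of 1, 3 or 5 mg/kg and were then challenged with MK-801. Psychostimulant-induced locomotor activity was the read-out.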

[8] = organism: Homo sapiens; test: Selectivity ratio of Ki for human PDE1A to Ki for human PDE10A2; procedure, shortened: as §1
[9] = Selectivity ratio of Ki for rhesus monkey PDE2A3 to Ki for human PDE10A2; procedure, shortened: as §1
[10] = organism: Homo sapiens; test: Selectivity ratio of Ki for human PDE3A to Ki for human PDE10A2; procedure, shortened: as §1
[11] = organism: Homo sapiens; test: Selectivity ratio of Ki for human PDE4A1A to Ki for human PDE10A2; procedure, shortened: as §1
[12] = organism: Homo sapiens; test: Selectivity ratio of Ki for human PDE5A1 to Ki for human PDE10A2; procedure, shortened: as §1
[13] = organism: Homo sapiens; test: Selectivity ratio of Ki for human PDE7A to Ki for human PDE10A2; procedure, shortened: as §1
[14] = organism: Homo sapiens; test: Selectivity ratio of Ki for human PDE8A1 to Ki for human PDE10A2; procedure, shortened: as §1

| SMILES | Ki [1] | further results |
| --- | --- | --- |
| Cc1nc(C)c(CNc2nc(OCCCc3nc4ccccc4[nH]3)nc(Cl)c2C)s1 | 0.02 nM |  |
| Cc1nc(C)c(CNc2nc(OCCCc3nc4ccccc4s3)nc(Cl)c2C)s1 | 0.055 nM |  |
| Cc1nc(C)c(CNc2nc(OCCCc3cnc4ccccc4n3)nc(Cl)c2C)s1 | 0.37 nM |  |
| Cc1ncc(CNc2nc(C3CC3)nc(Cl)c2C)s1 | 26 nM |  |
| Cc1c(Cl)nc(C2CC2)nc1N(C)Cc1cnn(C)c1 | 220 nM |  |
| Cc1c(Cl)nc(C2CC2)nc1NCc1ccon1 | 810 nM |  |
| Cc1c(Cl)nc(C2CC2)nc1N1CCNCC1 | 4600 nM |  |
| Cc1nc2c(s1)CN(c1nc(C3CC3)nc(Cl)c1C)CC2 | 1300 nM |  |
| C=C(F)CNc1nc(C2CC2)nc(Cl)c1C | 180 nM |  |
| Cc1csc(CNc2nc(C3CC3)nc(Cl)c2C)n1 | 6800 nM |  |
| Cc1nc(C)c(CNc2nc(OCCCc3ccc4ccccc4n3)nc(Cl)c2C)s1 | 0.0082 nM | Ratio Ki [2]: > 1000; Ratio Ki [3]: > 1000; concentration at 3.5 h [4]: 17 nM; concentration at 3.5 h [5]: 83 nM; concentration at 3.5 h [6]: 110 nM; Activity [7]: Active; Ratio Ki [8]: > 1000; Ratio Ki [9]: > 1000; Ratio Ki [10]: > 1000; Ratio Ki [11]: > 1000; Ratio Ki [12]: > 1000; Ratio Ki [13]: > 1000; Ratio Ki [14]: > 1000 |
| Cc1c(Cl)nc(C2CC2)nc1NCc1ccncc1 | 200 nM |  |
| Cc1c(Cl)nc(C2CC2)nc1NCc1ccoc1 | 680 nM |  |
| Cc1c(Cl)nc(C2CC2)nc1NC1CCCC1 | 2800 nM |  |
| Cc1ccc(CNc2nc(C3CC3)nc(Cl)c2C)cn1 | 130 nM |  |
| Cc1nc(C)c(CNc2nc(OCCCc3cn4ccccc4n3)nc(Cl)c2C)s1 | 0.047 nM |  |
| Cc1cc(CNc2nc(C3CC3)nc(Cl)c2C)no1 | 51 nM |  |
| Cc1ncsc1CNc1nc(C2CC2)nc(Cl)c1C | 1600 nM |  |
| Cc1nc(CNc2nc(C3CC3)nc(Cl)c2C)cs1 | 18 nM |  |
| Cc1nc(C)c(CNc2nc(OCCCc3ccc4cccnc4n3)nc(Cl)c2C)s1 | 0.11 nM |  |
| Cc1c(Cl)nc(C2CC2)nc1NCCc1cnn(C)c1 | 1500 nM |  |
| Cc1c(Cl)nc(C2CC2)nc1N1CCCCC1 | 2100 nM |  |

| SMILES | Ki [1] | further results |
| --- | --- | --- |
| COc1ncc(CNc2nc(C3CC3)nc(Cl)c2C)s1 | 10 nM |  |
| Cc1nc(C)c(CNc2nc(OCCC3CCCCC3)nc(Cl)c2C)s1 | 400 nM |  |
| Cc1cc(CN(C)c2nc(C3CC3)nc(Cl)c2C)on1 | 540 nM |  |
| Cc1nc(C)c(CNc2nc(OCCO)nc(Cl)c2C)s1 | 12 nM |  |
| Cc1c(Cl)nc(C2CC2)nc1NCc1cncs1 | 1000 nM |  |
| Cc1c(Cl)nc(C2CC2)nc1NCc1cnn(C)c1 | 37 nM |  |
| CCCOc1nc(Cl)c(C)c(NCc2sc(C)nc2C)n1 | 5.1 nM |  |
| CCCNc1nc(C2CC2)nc(Cl)c1C | 880 nM | Ratio Ki [2]: 25; Ratio Ki [3]: 25; Ratio Ki [8]: 25; Ratio Ki [9]: 100; Ratio Ki [10]: 25; Ratio Ki [11]: 1; Ratio Ki [12]: 1; Ratio Ki [13]: 25; Ratio Ki [14]: 25 |
| Cc1c(Cl)nc(C2CC2)nc1NCc1cccnc1 | 1000 nM |  |
| Cc1nc(C)c(CNc2nc(OCCc3ccccn3)nc(Cl)c2C)s1 | 2 nM |  |
| Cc1c(Cl)nc(C2CC2)nc1NC(C)C | 3600 nM |  |
| Cc1nc(C)c(CNc2nc(OCCc3ccccc3)nc(Cl)c2C)s1 | 9 nM |  |
| COc1nc(Cl)c(C)c(NCc2sc(C)nc2C)n1 | 8.5 nM |  |
| Cc1c(Cl)nc(C2CC2)nc1N1CCCC1 | 5300 nM |  |
| Cc1nc(C)c(CNc2nc(OCCC3CCCCN3)nc(Cl)c2C)s1 (centres undefined) | 590 nM |  |
| Cc1nc(C)c(CNc2nc(C3CC3)nc(Cl)c2C)s1 | 4.8 nM | Ratio Ki [2]: > 1000; Ratio Ki [3]: 25; Ratio Ki [8]: > 1000; Ratio Ki [9]: > 1000; Ratio Ki [10]: > 1000; Ratio Ki [11]: 100; Ratio Ki [12]: 100; Ratio Ki [13]: > 1000; Ratio Ki [14]: > 1000 |
| Cc1cc(CNc2nc(C3CC3)nc(Cl)c2C)on1 | 38 nM |  |
| Cc1c(N)nc(C2CC2)nc1Cl | 2200 nM |  |
| Cc1c(Cl)nc(C2CC2)nc1NCc1ccccc1 | 1400 nM |  |
| Cc1c(Cl)nc(C2CC2)nc1Cl | 8700 nM | Ratio Ki [2]: 1; Ratio Ki [3]: 1; Ratio Ki [8]: 1; Ratio Ki [9]: 1; Ratio Ki [10]: 1; Ratio Ki [11]: 1; Ratio Ki [12]: 1; Ratio Ki [13]: 1; Ratio Ki [14]: 1 |
| Cc1c(Cl)nc(C2CC2)nc1NC(C)c1ccncc1 (racemic) | 890 nM |  |
| CCNc1nc(C2CC2)nc(Cl)c1C | 1200 nM |  |
